≈ marks a conversion by molar mass, not a printed value. Blank lines part the entries; values can stand above or below the compound they belong to. Calls of active or inactive are those of the source. No cut-off for these calls is given here.
Assays:
[1] = system: Yarrowia lipolytica; test: Antimicrobial activity against Yarrowia lipolytica by agar diffusion test; type: functional, organism-based
[2] = target: T1, Sterol 24-C-methyltransferase (Yarrowia lipolytica) (UniProt Q6C2D9); test: Inhibition of Yarrowia lipolytica 24-SMT assessed as cholesta-7,24-dien-3-trimethylsilyl derivative at 0.2 ug/mL after 48 hrs by GC-MS analysis relative to untreated control; design: scale not given: the % may be the effect or the level left
T1 sequence (whole entry): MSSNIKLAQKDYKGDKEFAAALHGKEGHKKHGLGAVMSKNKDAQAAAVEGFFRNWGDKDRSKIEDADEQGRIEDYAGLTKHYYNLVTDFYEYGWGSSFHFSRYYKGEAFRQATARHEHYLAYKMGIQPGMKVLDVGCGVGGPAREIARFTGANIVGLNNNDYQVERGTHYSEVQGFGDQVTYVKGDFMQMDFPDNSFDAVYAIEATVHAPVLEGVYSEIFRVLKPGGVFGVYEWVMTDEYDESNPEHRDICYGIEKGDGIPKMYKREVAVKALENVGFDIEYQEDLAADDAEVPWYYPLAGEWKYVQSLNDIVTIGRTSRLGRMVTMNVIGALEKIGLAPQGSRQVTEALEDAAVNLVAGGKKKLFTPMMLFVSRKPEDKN
Outline: (§1)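 Whole-cell sterol profiling. Y. lipolytica at 50,000 CFU/mL was exposed to compounds added from ethanol for 48 ± 2 h at 28 °C, and the MIC/2 and/or MIC/4 wells were used. Cells were pelleted and PBS-washed, then saponified in 1 M NaOH at 70 °C for 1 h. Sterols were extracted into TBME with a cholesterol internal standard and silylated to TMS ethers. GC-MS full scan, with each sterol given as % of total integrated quantifier-ion area.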

[3] = target: T1, Sterol 24-C-methyltransferase (Yarrowia lipolytica); test: Inhibition of Yarrowia lipolytica 24-SMT assessed as dehydroergosterol-3-trimethylsilyl derivative at 0.2 ug/mL after 48 hrs by GC-MS analysis relative to untreated control; design: scale not given: the % may be the effect or the level left; outline: as §1
[4] = target: T1, Sterol 24-C-methyltransferase (Yarrowia lipolytica); test: Inhibition of Yarrowia lipolytica 24-SMT assessed as 5-dehydroepisterol-3-trimethylsilyl derivative at 0.2 ug/mL after 48 hrs by GC-MS analysis relative to untreated control; design: scale not given: the % may be the effect or the level left; outline: as §1
[5] = target: T1, Sterol 24-C-methyltransferase (Yarrowia lipolytica); test: Inhibition of Yarrowia lipolytica 24-SMT assessed as lanosterol-3-trimethylsilyl derivative at 0.2 ug/mL after 48 hrs by GC-MS analysis relative to untreated control; design: scale not given: the % may be the effect or the level left; outline: as §1
[6] = system: Yarrowia lipolytica; test: Antimicrobial activity against Yarrowia lipolytica after 48 hrs; type: functional
Outline: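 Broth dilution MIC per DIN 58940-84. Log-phase Y. lipolytica in yeast extract/peptone/glucose medium, counted against a 0.5 McFarland standard (A570) and seeded at 50,000 CFU/mL in 2 mL wells. Compounds added from ethanol; final concentrations 2 to 0.06125 µg/mL unless otherwise stated. Plates incubated 48 ± 2 h at 28 °C. MIC is the lowest concentration with no visible growth.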

[7] = target: T1, Sterol 24-C-methyltransferase (Yarrowia lipolytica); test: Inhibition of Yarrowia lipolytica 24-SMT assessed as zymosterol-3-trimethylsilyl derivative level at 0.2 ug/mL after 48 hrs by GC-MS analysis relative to untreated control; design: scale not given: the % may be the effect or the level left; outline: as §1
[8] = target: T1, Sterol 24-C-methyltransferase (Yarrowia lipolytica); test: Inhibition of Yarrowia lipolytica 24-SMT assessed as cholesta-5,7,24-trien-3-trimethylsilyl derivative at 0.2 ug/mL after 48 hrs by GC-MS analysis relative to untreated control; design: scale not given: the % may be the effect or the level left; outline: as §1
[9] = target: T1, Sterol 24-C-methyltransferase (Yarrowia lipolytica); test: Inhibition of Yarrowia lipolytica 24-SMT assessed as 5-dehydroepisterol-3-trimethylsilyl derivative at 2 ug/mL after 48 hrs by GC-MS analysis relative to untreated control; design: scale not given: the % may be the effect or the level left; outline: as §1
[10] = target: T1, Sterol 24-C-methyltransferase (Yarrowia lipolytica); test: Inhibition of Yarrowia lipolytica 24-SMT assessed as 5-dehydroepisterol-3-trimethylsilyl derivative at 8 ug/mL after 48 hrs by GC-MS analysis relative to untreated control; design: scale not given: the % may be the effect or the level left; outline: as §1
[11] = target: T1, Sterol 24-C-methyltransferase (Yarrowia lipolytica); test: Inhibition of Yarrowia lipolytica 24-SMT assessed as dehydroergosterol-3-trimethylsilyl derivative at 8 ug/mL after 48 hrs by GC-MS analysis relative to untreated control; design: scale not given: the % may be the effect or the level left; outline: as §1
[12] = target: T1, Sterol 24-C-methyltransferase (Yarrowia lipolytica); test: Inhibition of Yarrowia lipolytica 24-SMT assessed as cholesta-7,24-dien-3-trimethylsilyl derivative at 2 ug/mL after 48 hrs by GC-MS analysis relative to untreated control; design: scale not given: the % may be the effect or the level left; outline: as §1
[13] = target: T1, Sterol 24-C-methyltransferase (Yarrowia lipolytica); test: Inhibition of Yarrowia lipolytica 24-SMT assessed as cholesta-7,24-dien-3-trimethylsilyl derivative at 8 ug/mL after 48 hrs by GC-MS analysis relative to untreated control; design: scale not given: the % may be the effect or the level left; outline: as §1
[14] = target: T1, Sterol 24-C-methyltransferase (Yarrowia lipolytica); test: Inhibition of Yarrowia lipolytica 24-SMT assessed as dehydroergosterol-3-trimethylsilyl derivative at 2 ug/mL after 48 hrs by GC-MS analysis relative to untreated control; design: scale not given: the % may be the effect or the level left; outline: as §1
[15] = target: T1, Sterol 24-C-methyltransferase (Yarrowia lipolytica); test: Inhibition of Yarrowia lipolytica 24-sterol C-methyltransferase assessed as ergosterol-3-trimethylsilyl derivative level at 2 ug/mL after 48 hrs by GC-MS analysis relative to untreated control; design: scale not given: the % may be the effect or the level left; outline: as §1
[16] = target: T1, Sterol 24-C-methyltransferase (Yarrowia lipolytica); test: Inhibition of Yarrowia lipolytica 24-SMT assessed as cholesta-5,7,24-trien-3-trimethylsilyl derivative at 2 ug/mL after 48 hrs by GC-MS analysis relative to untreated control; design: scale not given: the % may be the effect or the level left; outline: as §1
[17] = target: T1, Sterol 24-C-methyltransferase (Yarrowia lipolytica); test: Inhibition of Yarrowia lipolytica 24-SMT assessed as cholesta-5,7,24-trien-3-trimethylsilyl derivative at 8 ug/mL after 48 hrs by GC-MS analysis relative to untreated control; design: scale not given: the % may be the effect or the level left; outline: as §1
[18] = target: T1, Sterol 24-C-methyltransferase (Yarrowia lipolytica); test: Inhibition of Yarrowia lipolytica 24-SMT assessed as dehydroergosterol-3-trimethylsilyl derivative at 0.06 ug/mL after 48 hrs by GC-MS analysis relative to untreated control; design: scale not given: the % may be the effect or the level left; outline: as §1
[19] = target: T1, Sterol 24-C-methyltransferase (Yarrowia lipolytica); test: Inhibition of Yarrowia lipolytica 24-SMT assessed as cholesta-7,24-dien-3-trimethylsilyl derivative at 0.06 ug/mL after 48 hrs by GC-MS analysis relative to untreated control; design: scale not given: the % may be the effect or the level left; outline: as §1
[20] = target: T1, Sterol 24-C-methyltransferase (Yarrowia lipolytica); test: Inhibition of Yarrowia lipolytica 24-SMT assessed as 5-dehydroepisterol-3-trimethylsilyl derivative at 0.06 ug/mL after 48 hrs by GC-MS analysis relative to untreated control; design: scale not given: the % may be the effect or the level left; outline: as §1
[21] = target: T1, Sterol 24-C-methyltransferase (Yarrowia lipolytica); test: Inhibition of Yarrowia lipolytica 24-SMT assessed as cholesta-5,7,24-trien-3-trimethylsilyl derivative at 0.06 ug/mL after 48 hrs by GC-MS analysis relative to untreated control; design: scale not given: the % may be the effect or the level left; outline: as §1
[22] = target: T1, Sterol 24-C-methyltransferase (Yarrowia lipolytica); test: Inhibition of Yarrowia lipolytica 24-SMT assessed as zymosterol-3-trimethylsilyl derivative level at 0.06 ug/mL after 48 hrs by GC-MS analysis relative to untreated control; design: scale not given: the % may be the effect or the level left; outline: as §1
[23] = target: T1, Sterol 24-C-methyltransferase (Yarrowia lipolytica); test: Inhibition of Yarrowia lipolytica 24-sterol C-methyltransferase assessed as ergosterol-3-trimethylsilyl derivative level at 0.06 ug/mL after 48 hrs by GC-MS analysis relative to untreated control; design: scale not given: the % may be the effect or the level left; outline: as §1
[24] = target: T1, Sterol 24-C-methyltransferase (Yarrowia lipolytica); test: Inhibition of Yarrowia lipolytica 24-SMT assessed as lanosterol-3-trimethylsilyl derivative at 0.06 ug/mL after 48 hrs by GC-MS analysis relative to untreated control; design: scale not given: the % may be the effect or the level left; outline: as §1
[25] = target: T1, Sterol 24-C-methyltransferase (Yarrowia lipolytica); test: Inhibition of Yarrowia lipolytica 24-SMT assessed as ergosterol-3-trimethylsilyl derivative level at 0.2 ug/mL after 48 hrs by GC-MS analysis relative to untreated control; design: scale not given: the % may be the effect or the level left; outline: as §1

MIC [1]: inactive
Structure (SMILES): C[C@H](/C=C/c1ccncc1)[C@H]1CC[C@H]2C3=CCC4C[C@@H](O)CC[C@]4(C)[C@H]3CC[C@]12C (some centres undefined)

Activity [2]: 2.4%
Activity [3]: 73.3%
Activity [4]: 4.6%
Activity [5]: 0.3%
MIC [6]: 0.5 µg/mL
Activity [7]: 1.4%
Activity [8]: 18%
Structure (SMILES): CC(C)C(C)NC[C@@H](C)[C@H]1CC[C@H]2C3=CC[C@H]4C[C@@H](O)CC[C@]4(C)[C@H]3CC[C@]12C (mixture of isomers)

Activity [9]: 3.3%
Activity [10]: 2.3%
Activity [11]: 27.2%
Activity [12]: 2%
Activity [13]: 5.1%
Activity [14]: 66.4%
MIC [6]: > 2 µg/mL
Activity [15]: 2.7%
Activity [16]: 25.6%
Activity [17]: 65.4%
Structure (SMILES): C[C@H](CNCCCN(C)C)[C@H]1CC[C@H]2C3=CC[C@H]4C[C@@H](O)CC[C@]4(C)[C@H]3CC[C@]12C

MIC [1]: inactive
Structure (SMILES): C[C@H](/C=C/c1ccccn1)[C@H]1CC[C@H]2C3=CCC4C[C@@H](O)CC[C@]4(C)[C@H]3CC[C@]12C (some centres undefined)

Activity [18]: 42.4%
Activity [19]: 5%
Activity [20]: 4.7%
MIC [6]: 0.25 µg/mL (≈ 0.645 µM)
Activity [21]: 47.9%
Structure (SMILES): CCCCNC[C@@H](C)[C@H]1CC[C@H]2C3=CC[C@H]4C[C@@H](O)CC[C@]4(C)[C@H]3CC[C@]12C

Activity [18]: 68.9%
Activity [19]: 1.6%
Activity [20]: 3.8%
MIC [6]: 0.25 µg/mL (≈ 0.622 µM)
Activity [22]: 0.4%
Activity [23]: 4.9%
Activity [21]: 20.4%
Structure (SMILES): CCCCCNC[C@@H](C)[C@H]1CC[C@H]2C3=CC[C@H]4C[C@@H](O)CC[C@]4(C)[C@H]3CC[C@]12C

MIC [1]: inactive
Structure (SMILES): CCCCCCCCCCCCNC[C@@H](C)[C@H]1CC[C@H]2C3=CC[C@H]4C[C@@H](O)CC[C@]4(C)[C@H]3CC[C@]12C

Activity [18]: 67.9%
Activity [20]: 1.8%
Activity [24]: 0.2%
MIC [6]: 0.5 µg/mL
Activity [23]: 11.8%
Activity [21]: 18.3%
Structure (SMILES): C[C@H](/C=C/c1cc[n+](C)cc1)[C@H]1CCC2C3=CCC4C[C@@H](O)CC[C@]4(C)C3CC[C@@]21C.[I-] (some centres undefined)

Activity [18]: 82.1%
Activity [2]: 4.3%
Activity [3]: 7%
Activity [4]: 1%
Activity [20]: 0.7%
Activity [5]: 0.3%
MIC [6]: 1 µg/mL
Activity [25]: 4.1%
Activity [23]: 15%
Activity [8]: 83.4%
Activity [21]: 2.2%
Structure (SMILES): C[C@H](/C=C/c1cccc[n+]1C)[C@H]1CC[C@H]2C3=CCC4C[C@@H](O)CC[C@]4(C)[C@H]3CC[C@]12C.[I-] (some centres undefined)
